Laboratory results as given in ChEMBL document CHEMBL4651341, “The discovery of a novel series of compounds with single-dose efficacy against juvenile and adult Schistosoma species” (PLoS Negl Trop Dis, 2021).
In brackets after ≈: the same amount, converted by molar mass.

Assays:
[1] = system: Schistosoma mansoni; assay: Concentration required to kill 50% of 21 day old worms 5 days after drug treatment.; format: functional, organism-based; settings: Puerto Rican, 120 h
Outline: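 Juvenile S. mansoni (Puerto Rican strain) were perfused from CD1 mice 3 weeks post-infection and washed. They were cultured 6–8 per well in 200 µL DMEM with 2 mM glutamine, penicillin/streptomycin and 10% FCS at 37 °C, 5% CO2. Viability of individual worms was scored on day 5 after dosing (120 h).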

[2] = Percentage of parent compound remaining after incubation for 90 minutes with cyropreserved mouse hepatocytes at a concentration of 1uM compound and […], determined by LCMS; format: ADME, tissue-based, Hepatocyte; settings: cryopreserved mouse hepatocytes, read-out: Stability
Outline: (§1)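 Compound was incubated at 1 µM final (2 µM working solution mixed 1:1 with hepatocyte suspension) in supplemented KHB pH 7.4. Conditions: 37 °C, 5% CO2, gentle mixing, duplicates. Reaction quenched with ice-cold acetonitrile containing standard; analysed by LC-MS/MS. % remaining = AUC at t / AUC at T0.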

[3] = Percentage of parent compound remaining after incubation for 90 minutes with cyropreserved human hepatocytes at a concentration of 1uM compound and 1 million cells/uL, determined by LCMS/MS; format: ADME, tissue-based, Hepatocyte; settings: cryopreserved human hepatocytes, read-out: Stability; outline: as §1
[4] = system: Schistosoma mansoni; assay: Concentration required to kill 50% of 42 day old worms 5 days after drug treatment.; format: functional, organism-based; settings: Puerto Rican, 120 h
Outline: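 Adult S. mansoni were perfused from CD1 mice 6 weeks post-infection and washed. They were cultured 3 pairs per well in 1 mL DMEM with 2 mM glutamine, penicillin/streptomycin and 10% FCS […] at 37 °C, 5% CO2. Viability of individual worms was scored on day 5 (120 h).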

[5] = Concentration required to kill 50% HepG2 cells as detected by MTT staining; format: toxicity, cell-based; settings: homo sapiens, read-out: TC50 (the source's name)
[6] = Solubility at 25 degC of compound (diluted from DMSO) in PBS at pH 7.4 determined after 24h (1h sonication, 22h shaking, 1h sonication) by LCMS/MS; format: physicochemical
[7] = Concentration of drug in plasma at 4h following oral drug adminstration at given dose. Determined by LCMS/MS; format: ADME, organism-based; settings: CD1, mouse
Outline: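 Plasma sampled from the mice of the efficacy experiments, each animal sampled once: one animal per group at 1, 4 and 8 h, two per group at 24 h. Plasma prepared by acetonitrile protein precipitation and analysed by LC-MS against a 10-point calibration line spiked in blank matrix, with QCs at three or more levels.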

[8] = Partition coefficient of compound between n-octanol and PBS (pH7.4); format: physicochemical; settings: octanol/water, pH 7.4
Outline: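 Shake-flask method using octanol and PBS pH 7.4, each pre-saturated with the other. Compound was shaken 2 h at 850 rpm, 25 °C, then the phases were separated by centrifugation and both layers diluted and analysed by LC-MS/MS. LogD = log(octanol AUC × relative dilution / buffer AUC).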

[9] = system: Schistosoma mansoni; assay: Percentage of worms remaining following treatment of female CD1 mice infected with S. mansoni worms (21 day old - juvenile or 42 day old - adult) with compound by oral gavage. Worms were recovered by portal perfusion with citrate saline 8-14 days post treatment and counted. Percentages are from a mean of 5 or 6 animals.; format: functional, Mus musculus; set-up: concentration or dose not given beside the values
Outline: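 Female CD1 mice were infected subcutaneously with 150 cercariae and treated at day 21 (juvenile) or day 42 (adult). Single oral gavage, or two doses 12 h apart, given in 7% Tween-80/3% ethanol/water (sonicated) or in 1:19 DMSO:corn oil. Controls received vehicle only. Worm recoveries are group means, n = 5–6.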

[10] = Mean plasma concentration at 4h in Swiss albino male mice at […] per compound (administered orally in a mixture of 5 compounds to 3 mice) assessed by LCMS/MS.; format: ADME, organism-based; settings: mouse, po
[11] = Mean time to peak plasma concentration in Swiss albino male mice at […] per compound (administered orally in a mixture of 5 compounds to 3 mice) assessed by LCMS/MS.; format: ADME, organism-based; settings: mouse, po
[12] = Plasma protein binding determined at 10uM by LC-MS/MS.; format: ADME, cell-free
Outline: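 Equilibrium dialysis of plasma spiked at 10 µM (0.1% DMSO) against PBS pH 7.4, 6 h at 37 °C, duplicates. Both chambers analysed by LC-MS/MS after acetonitrile precipitation. % free = buffer/plasma area ratio; recovery also calculated.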

[13] = Mean oral bioavailability in Swiss albino male mice at […] per compound (administered in a mixture of 5 compounds to 3 mice) assessed by LCMS/MS.; further: dose 2.5 mg/kg; format: ADME, organism-based; settings: mouse, in vivo
[14] = Mean plasma concentration at 24h in Swiss albino male mice at […] per compound (administered orally in a mixture of 5 compounds to 3 mice) assessed by LCMS/MS.; format: ADME, organism-based; settings: mouse, po
[15] = Mean volume of distribution at steady state in Swiss albino male mice at 1 mg/kg per compound (administered iv in a mixture of 5 compounds to 3 mice) assessed by LCMS/MS.; format: ADME, organism-based; settings: mouse, in vivo, read-out: Volume
Outline: (§2)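 Male Swiss albino mice (~30 g), 3 per experiment, mostly dosed as mixtures of 5 compounds iv via the lateral tail vein. Vehicle: 10% DMSO/90% 50 mM Na2HPO4 with 0.5% Tween-80. Plasma stored at −20 °C and quantified by LC-MS after acetonitrile precipitation.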

[16] = Mean half-life in Swiss albino male mice at 1 mg/kg per compound (administered iv in a mixture of 5 compounds to 3 mice) assessed by LCMS/MS.; format: ADME, organism-based; settings: mouse, in vivo; outline: as §2
[17] = Mean AUC inf in Swiss albino male mice at 1 mg/kg per compound (administered iv in a mixture of 5 compounds to 3 mice) assessed by LCMS/MS.; format: ADME, organism-based; settings: male, Swiss albino, mouse, in vivo
Outline: as §2, with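 “Tween-80. Blood sampled at 5, 15, 30 min and 1, 2, 4, 8, 24 h.” for “Tween-80.”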

[18] = Mean observed clearance in Swiss albino male mice at 1 mg/kg per compound (administered iv in a mixture of 5 compounds to 3 mice) assessed by LCMS/MS.; format: ADME, organism-based; settings: male, Swiss albino, mouse, in vivo, read-out: Clearance (converted)
Outline: as §2, with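 “Tween-80. Blood sampled at 5, 15, 30 min and 1, 2, 4, 8, 24 h.” for “Tween-80.”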

[19] = Percentage of parent compound remaining after incubation for 30 minutes with cyropreserved human hepatocytes at a concentration of 1uM compound and 1 million cells/uL, determined by LCMS/MS; format: ADME, tissue-based, Hepatocyte; settings: cryopreserved human hepatocytes, read-out: Stability; outline: as §1
[20] = Percentage of parent compound remaining after incubation for 30 minutes with cyropreserved mouse hepatocytes at a concentration of 1uM compound and […], determined by LCMS; format: ADME, tissue-based, Hepatocyte; settings: cryopreserved mouse hepatocytes, read-out: Stability; outline: as §1
[21] = male, Swiss albino, read-out: Bioavailability

| SMILES | EC50 [1] [nM] | remaining at 1.5 h, 1 µM [2] [%] | remaining at 1.5 h, 1 µM [3] [%] | EC50 [4] [nM] | CC50 [5] [nM] | solubility kinetic at 24 h [6] [µM] | Lipophilicity [8] | concentration at 4 h [10] [ng/mL] | Tmax [11] [h] | also measured |
| --- | --- | --- | --- | --- | --- | --- | --- | --- | --- | --- |
| CCc1nc2cnc(-c3ccc(F)c(C(C)C)c3)cn2c1-c1ccc2[nH]ncc2c1F | 5.4 | 59.3 | 37.8 | 3.9 | 11300 | – | – | – | – | – |
| CC(C)c1cc(-c2cn3c(-c4ccc5[nH]ncc5c4F)c(C4CCC4)nc3cn2)ccc1F | 4.3 | 52.1 | 25.3 | 7.3 | 10900 | 1.35 (≈ 0.599 µg/mL) | – | – | – | – |
| Fc1ccc(-c2cn3c(-c4ccc5[nH]ncc5c4F)c(C(F)(F)F)nc3cn2)cc1C(F)(F)F | – | – | – | – | 16600 | – | 5.29 = | 298 | – | concentration at 4 h [7]: 1500 ng/mL; Efficacy [9]: 1.84% |
| Fc1ccc(-c2cn3c(-c4ccc5[nH]ncc5c4F)c(C(F)(F)F)nc3cn2)cc1C(F)(F)C(F)(F)F | – | – | – | – | 11700 | – | 5.6 = | 359 | 2 | concentration at 4 h [7]: 556 ng/mL; Binding ([12]; mouse): 100%; bioavailability [13]: 170%; Efficacy [9]: 1.84% |
| Fc1ccc(-c2cn3c(-c4ccc5[nH]ncc5c4F)c(C4CCC4)nc3cn2)cc1C(F)(F)F | 36 | 73.4 | 73.6 | 36.8 | – | – | – | – | – | – |
| CC(C)c1nc2cnc(-c3cccc(C(F)(F)F)c3)cn2c1-c1ccc2[nH]ncc2c1F | 51.7 | – | – | 30.7 | 15100 | 1.52 (≈ 0.668 µg/mL) | 4.56 = | 194 | 0.5 | concentration at 24 h [14]: 18 ng/mL; Binding ([12]; human): 99.997%; Binding ([12]; mouse): 99.975%; Vd [15]: 3.44 L/kg; half-life [16]: 6.03 h; bioavailability [13, 21]: 63.2%; AUC(0-inf) [17]: 929 ng·h/mL; clearance [18]: 9.15 mL/min/kg; remaining at 0.5 h, 1 µM [19]: 83.1%; remaining at 0.5 h, 1 µM [20]: 93.9% |
| CC(C)c1cc(-c2cn3c(-c4ccc5[nH]ncc5c4F)c(C(C)C)nc3cn2)ccc1F | 4.96 | 46.2 | 37.7 | 3.98 | 11000 | 0.784 (≈ 0.338 µg/mL) | – | 119 | 0.5 | concentration at 24 h [14]: 4.17 ng/mL; Vd [15]: 4.48 L/kg; half-life [16]: 5.69 h; bioavailability [13, 21]: 64%; AUC(0-inf) [17]: 558 ng·h/mL; clearance [18]: 15 mL/min/kg |
